Among the data in ChEMBL document CHEMBL1134741, “Synthesis and preliminary pharmacological evaluation of coumestans with different patterns of oxygenation” (Bioorg Med Chem Lett, 2001) are Concentration and IC50 values, retold here.

Some results are limits rather than exact numbers.

The test system of one test is P06732. Put plainly: (§1) Concentration required to antagonise the creatine kinase release induced by Bothrops jararacussu venom. The test is classed as functional.
Test [1] has as its target T1, Polyunsaturated fatty acid 5-lipoxygenase (Homo sapiens, UniProt P09917).
T1 sequence (P09917 whole entry): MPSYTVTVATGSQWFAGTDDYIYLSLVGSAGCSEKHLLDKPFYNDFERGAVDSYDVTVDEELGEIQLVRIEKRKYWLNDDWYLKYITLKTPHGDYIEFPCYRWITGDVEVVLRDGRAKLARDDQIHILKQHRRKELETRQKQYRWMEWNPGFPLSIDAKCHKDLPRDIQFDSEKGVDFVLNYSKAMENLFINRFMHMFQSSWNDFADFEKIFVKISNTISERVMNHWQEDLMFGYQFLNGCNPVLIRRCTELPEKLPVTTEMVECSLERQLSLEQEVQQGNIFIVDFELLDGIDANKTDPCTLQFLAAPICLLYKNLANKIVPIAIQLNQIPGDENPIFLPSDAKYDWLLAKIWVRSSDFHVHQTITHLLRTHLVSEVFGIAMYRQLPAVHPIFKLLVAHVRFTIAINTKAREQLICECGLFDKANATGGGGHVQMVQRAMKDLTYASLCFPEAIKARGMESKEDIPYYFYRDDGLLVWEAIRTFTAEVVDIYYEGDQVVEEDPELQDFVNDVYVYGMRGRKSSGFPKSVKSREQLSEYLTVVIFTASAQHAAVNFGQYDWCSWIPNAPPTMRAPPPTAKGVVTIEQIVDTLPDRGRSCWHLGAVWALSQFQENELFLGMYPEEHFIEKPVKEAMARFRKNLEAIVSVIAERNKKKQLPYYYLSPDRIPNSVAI
Put plainly: Tested for the inhibitory activity against 5-lipoxygenase.

The target in test [2] is GABA-A receptor; anion channel. Put plainly: Inhibition of [3H]flunitrazepam binding to rat brain synaptosomes. The class given is subcellular. The procedure, abridged: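 Crude rat brain synaptosomes (200 µg protein; cerebellum and brainstem removed) were incubated with 0.2 nM [3H]-flunitrazepam in buffered Krebs solution for 90 min at 4 °C.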
The species named for another test is Rattus norvegicus. Put plainly: Tested for the inhibitory activity against rat kidney Na+, K+-ATPase. The class given is functional. In short, it runs like this: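 Na+,K+-ATPase was taken from partially purified rat kidney microsomes. Inhibition was measured by phosphate release (Fiske–Subbarow) using 1.2 mM ATP.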
The subject of the next test is Bothrops jararacussu. Described as §1. The test is classed as functional, organism-based.
Test [3] is described as follows: Tested for antimyotoxic activity of the compound. The class given is functional.

Sequence of P06732 (P06732 whole entry): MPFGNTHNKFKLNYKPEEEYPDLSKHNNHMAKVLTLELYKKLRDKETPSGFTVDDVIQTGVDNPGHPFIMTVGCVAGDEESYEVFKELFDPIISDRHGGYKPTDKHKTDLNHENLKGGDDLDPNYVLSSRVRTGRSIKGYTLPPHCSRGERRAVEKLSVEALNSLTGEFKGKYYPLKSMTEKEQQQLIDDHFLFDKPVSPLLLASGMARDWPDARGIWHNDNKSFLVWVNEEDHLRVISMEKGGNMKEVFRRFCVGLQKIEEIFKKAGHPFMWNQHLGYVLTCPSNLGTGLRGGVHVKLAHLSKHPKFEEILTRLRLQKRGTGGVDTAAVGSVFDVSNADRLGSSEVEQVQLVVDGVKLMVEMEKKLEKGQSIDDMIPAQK

Molecule `O=c1oc2cc(O)ccc2c2oc3cc(O)c(O)cc3c12` gave a Concentration in the test on P06732 of 30 µM.

With `COc1cc(O)c2c(c1)oc(=O)c1c3cc(O)c(O)cc3oc21` [WEDELOLACTONE], the half-maximal inhibitory concentration (IC50) (commonly the point on the concentration scale where inhibition reaches its midpoint) worked out at 2500 nM in test [1], 2000 nM in test [2] and 700 nM in the test filed under Rattus norvegicus.

For `COc1cc2oc3c4ccc(O)cc4oc(=O)c3c2cc1O`, the Concentration in the test on P06732 came out at 30 µM.

On to `O=c1oc2cc(O)ccc2c2oc3cc4c(cc3c12)OCO4`, for which, in the test on P06732, the Concentration turned out to be 30 µM.

`COc1cc2oc(=O)c3c4cc(OC)c(O)cc4oc3c2cc1O` gave a Concentration in the test with P06732 of 30 µM.

On to `COc1cc2oc(=O)c3c4cc(O)c(O)cc4oc3c2cc1O`, for which, in the test on Bothrops jararacussu, the Concentration came out at 30 µM. In addition, the IC50 in test [2] was more than 100000 nM; in test [3], 1000 nM; in the test listed under Rattus norvegicus it was 500 nM.
